Laboratory results reported in ChEMBL document CHEMBL2396592, “Discovery of Dap-3 polymyxin analogues for the treatment of multidrug-resistant Gram-negative nosocomial infections” (J Med Chem, 2013).
Values after ≈ are worked out from the molar mass of the structure shown. *1 amine or outer side, *2 acyl side, *3 side chain or, on linkers, in order; H or OH if unused. Where a SMILES comes first, the peptide text is derived from it. Bridges are numbered along the chain shown (N, C = ends). [ ]: non-standard residue; d: D form. The star is where a group is joined. Isonicotinoyl(2-Ph) = O=C(c1ccnc(-c2ccccc2)c1)*; Benzoyl(3-Ph) = O=C(c1cccc(-c2ccccc2)c1)*; Benzoyl(4-Ph) = O=C(c1ccc(-c2ccccc2)cc1)*; X16 = COc1cc(C(=O)*)cc(-c2ccccc2)n1; X17 = O=S(=O)(c1cccc(-c2ccccc2)c1)*; X19 = O=C(c1ccnc(-c2cccc(Cl)c2)c1)*; X15 = N#Cc1ccc(C(=O)*)cc1-c1ccccc1; X13 = COc1ccc(-c2ccccc2)cc1C(=O)*; X14 = O=C(c1ccc(Oc2ccccc2)nc1)*; X18 = c1ccc(-c2cccc(N*)c2)cc1; Dab = NCC[C@H](N)C(=O)O; Dap = NC[C@H](N)C(=O)O; CO = O=C([*:1])[*:2]

How the values were obtained:
[1] = tested on: Klebsiella pneumoniae; test: Antibacterial activity against polymyxin-sensitive ESBL-positive Klebsiella pneumoniae clinical isolate 3700 assessed as growth inhibition by broth microdilution method; type: functional
[2] = tested on: Pseudomonas aeruginosa; test: Antibacterial activity against polymyxin-resistant Pseudomonas aeruginosa clinical isolate 1646 assessed as growth inhibition by broth microdilution method; type: functional
Procedure, shortened: (§1)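 Test strain PA-1646 is a P. aeruginosa isolate with a mutated PmrAB two-component system. The system is constitutively active, so the modified lipid A moiety is constantly expressed on the cell surface, giving a polymyxin-resistant phenotype.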

[3] = tested on: Pseudomonas aeruginosa; test: Antibacterial activity against polymyxin-sensitive Pseudomonas aeruginosa 1401 assessed as growth inhibition by broth microdilution method; type: functional
Procedure, shortened: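 CLSI broth microdilution MIC against P. aeruginosa 1401 (PA01) and 1402 (UC12120), the two strains used in the mouse thigh model.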

[4] = tested on: Acinetobacter baumannii; test: Antibacterial activity against polymyxin-sensitive Acinetobacter baumannii clinical isolate 3167 assessed as growth inhibition by broth microdilution method; type: functional
[5] = tested on: Pseudomonas aeruginosa; test: Bactericidal activity against polymyxin-resistant Pseudomonas aeruginosa clinical isolate 1646; type: functional; procedure, shortened: as §1
[6] = Cytotoxicity against human RPTEC after 24 hrs by LDH assay; type: cell-based; conditions: RPTEC cells, read-out: TC50
Procedure, shortened: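 Primary human renal proximal tubule epithelial cells in REGM (EGF, hydrocortisone, epinephrine, insulin, T3, transferrin, gentamycin/amphotericin-B, FBS). After 72 h of growth at 37 °C, 5% CO2, cells were exposed for 24 h to aqueous compound at 100, 67, 44, 30, 20 and 13 μM. LDH release into the supernatant was measured by kit and TC50 (μM) derived, with PMB and PMBN as controls.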

[7] = tested on: Acinetobacter baumannii; test: Bactericidal activity against polymyxin-resistant Acinetobacter baumannii clinical isolate 1649; type: functional
[8] = tested on: Acinetobacter baumannii; test: Antibacterial activity against polymyxin-resistant Acinetobacter baumannii clinical isolate 1649 assessed as growth inhibition by broth microdilution method; type: functional
[9] = tested on: Escherichia coli; test: Antibacterial activity against polymyxin-sensitive Escherichia coli isolate 1 assessed as growth inhibition by broth microdilution method; type: functional

Compound: COc1ccc(-c2ccccc2)cc1C(=O)N[C@@H](CCN)C(=O)N[C@H](C(=O)N[C@@H](CN)C(=O)N[C@H]1CCNC(=O)[C@H]([C@@H](C)O)NC(=O)[C@H](CCN)NC(=O)[C@H](CCN)NC(=O)[C@H](CC(C)C)NC(=O)[C@@H](Cc2ccccc2)NC(=O)[C@H](CCN)NC1=O)[C@@H](C)O (X13-[Dab]T[Dap][Dab][Dab][dF]L[Dab][Dab]T; lactam 4-C)
- MIC [1]: 0.25 µg/mL
- MIC [2]: 2 µg/mL
- MIC [3]: 0.5 µg/mL
- MIC [4]: 0.25 µg/mL
- MBC [5]: 2 µg/mL (≈ 1.59 µM)
- CC50 at 24 h [6]: 19 µM
- MBC [7]: 4 µg/mL (≈ 3.18 µM)
- MIC [8]: 4 µg/mL
- MIC [9]: 0.5 µg/mL

Compound: CC(C)C[C@@H]1NC(=O)[C@@H](Cc2ccccc2)NC(=O)[C@H](CCN)NC(=O)[C@@H](NC(=O)[C@H](CN)NC(=O)[C@@H](NC(=O)[C@H](CCN)NC(=O)c2ccc(Oc3ccccc3)nc2)[C@@H](C)O)CCNC(=O)[C@H]([C@@H](C)O)NC(=O)[C@H](CCN)NC(=O)[C@H](CCN)NC1=O (X14-[Dab]T[Dap][Dab][Dab][dF]L[Dab][Dab]T; lactam 4-C)
- MIC [1]: 0.25 µg/mL
- MIC [2]: 4 µg/mL
- MIC [3]: 1 µg/mL
- MIC [4]: 0.25 µg/mL
- MBC [5]: 16 µg/mL (≈ 12.8 µM)
- CC50 at 24 h [6]: 61 µM
- MBC [7]: 4 µg/mL (≈ 3.21 µM)
- MIC [8]: 2 µg/mL
- MIC [9]: 0.25 µg/mL

Compound: CC(C)C[C@@H]1NC(=O)[C@@H](Cc2ccccc2)NC(=O)[C@H](CCN)NC(=O)[C@@H](NC(=O)[C@H](CN)NC(=O)[C@@H](NC(=O)[C@H](CCN)NC(=O)c2ccc(C#N)c(-c3ccccc3)c2)[C@@H](C)O)CCNC(=O)[C@H]([C@@H](C)O)NC(=O)[C@H](CCN)NC(=O)[C@H](CCN)NC1=O (X15-[Dab]T[Dap][Dab][Dab][dF]L[Dab][Dab]T; lactam 4-C)
- MIC [1]: 0.25 µg/mL
- MIC [2]: 2 µg/mL
- MIC [3]: 0.25 µg/mL
- MIC [4]: 0.25 µg/mL
- MBC [5]: 4 µg/mL (≈ 3.19 µM)
- CC50 at 24 h [6]: 39 µM
- MBC [7]: 0.5 µg/mL (≈ 0.399 µM)
- MIC [8]: 0.5 µg/mL
- MIC [9]: 0.125 µg/mL

Compound: COc1cc(C(=O)N[C@@H](CCN)C(=O)N[C@H](C(=O)N[C@@H](CN)C(=O)N[C@H]2CCNC(=O)[C@H]([C@@H](C)O)NC(=O)[C@H](CCN)NC(=O)[C@H](CCN)NC(=O)[C@H](CC(C)C)NC(=O)[C@@H](Cc3ccccc3)NC(=O)[C@H](CCN)NC2=O)[C@@H](C)O)cc(-c2ccccc2)n1 (X16-[Dab]T[Dap][Dab][Dab][dF]L[Dab][Dab]T; lactam 4-C)
- MIC [1]: 0.25 µg/mL
- MIC [2]: 1 µg/mL
- MIC [3]: 0.5 µg/mL
- MIC [4]: 0.5 µg/mL
- MBC [5]: 1 µg/mL (≈ 0.793 µM)
- CC50 at 24 h [6]: 24 µM
- MBC [7]: 4 µg/mL (≈ 3.17 µM)
- MIC [8]: 4 µg/mL
- MIC [9]: 0.25 µg/mL

Compound: CC(C)C[C@@H]1NC(=O)[C@@H](Cc2ccccc2)NC(=O)[C@H](CCN)NC(=O)[C@@H](NC(=O)[C@H](CN)NC(=O)[C@@H](NC(=O)[C@H](CCN)NS(=O)(=O)c2cccc(-c3ccccc3)c2)[C@@H](C)O)CCNC(=O)[C@H]([C@@H](C)O)NC(=O)[C@H](CCN)NC(=O)[C@H](CCN)NC1=O (X17-[Dab]T[Dap][Dab][Dab][dF]L[Dab][Dab]T; lactam 4-C)
- MIC [1]: 0.5 µg/mL
- MIC [2]: 2 µg/mL
- MIC [3]: 0.25 µg/mL
- MIC [4]: 1 µg/mL
- MBC [5]: 4 µg/mL (≈ 3.16 µM)
- CC50 at 24 h [6]: 42 µM
- MBC [7]: > 64 µg/mL
- MIC [8]: 64 µg/mL
- MIC [9]: 0.25 µg/mL

Compound: CC(C)C[C@@H]1NC(=O)[C@@H](Cc2ccccc2)NC(=O)[C@H](CCN)NC(=O)[C@@H](NC(=O)[C@H](CN)NC(=O)[C@@H](NC(=O)[C@H](CCN)NC(=O)c2ccnc(-c3cccc(Cl)c3)c2)[C@@H](C)O)CCNC(=O)[C@H]([C@@H](C)O)NC(=O)[C@H](CCN)NC(=O)[C@H](CCN)NC1=O (X19-[Dab]T[Dap][Dab][Dab][dF]L[Dab][Dab]T; lactam 4-C)
- MIC [1]: 0.5 µg/mL
- MIC [2]: 1 µg/mL
- MIC [3]: 0.5 µg/mL
- MIC [4]: 0.25 µg/mL
- MBC [5]: 1 µg/mL (≈ 0.791 µM)
- CC50 at 24 h [6]: 34 µM
- MBC [7]: 0.5 µg/mL (≈ 0.395 µM)
- MIC [8]: 0.5 µg/mL
- MIC [9]: 0.125 µg/mL

Compound: CC(C)C[C@@H]1NC(=O)[C@@H](Cc2ccccc2)NC(=O)[C@H](CCN)NC(=O)[C@@H](NC(=O)[C@H](CN)NC(=O)[C@@H](NC(=O)[C@H](CCN)NC(=O)c2cccc(-c3ccccc3)c2)[C@@H](C)O)CCNC(=O)[C@H]([C@@H](C)O)NC(=O)[C@H](CCN)NC(=O)[C@H](CCN)NC1=O ({Benzoyl(3-Ph)}-[Dab]T[Dap][Dab][Dab][dF]L[Dab][Dab]T; lactam 4-C)
- MIC [1]: 0.5 µg/mL
- MIC [2]: 1 µg/mL
- MIC [3]: 0.5 µg/mL
- MIC [4]: 0.25 µg/mL
- MBC [5]: 2 µg/mL (≈ 1.63 µM)
- CC50 at 24 h [6]: 21 µM
- MBC [7]: 2 µg/mL (≈ 1.63 µM)
- MIC [8]: 2 µg/mL
- MIC [9]: 0.25 µg/mL

Compound: CC(C)C[C@@H]1NC(=O)[C@@H](Cc2ccccc2)NC(=O)[C@H](CCN)NC(=O)[C@@H](NC(=O)[C@H](CN)NC(=O)[C@@H](NC(=O)[C@H](CCN)NC(=O)c2ccc(-c3ccccc3)cc2)[C@@H](C)O)CCNC(=O)[C@H]([C@@H](C)O)NC(=O)[C@H](CCN)NC(=O)[C@H](CCN)NC1=O ({Benzoyl(4-Ph)}-[Dab]T[Dap][Dab][Dab][dF]L[Dab][Dab]T; lactam 4-C)
- MIC [1]: 0.25 µg/mL
- MIC [2]: 0.5 µg/mL
- MIC [3]: 0.5 µg/mL
- MIC [4]: 0.25 µg/mL
- MBC [5]: 1 µg/mL (≈ 0.813 µM)
- CC50 at 24 h [6]: 28 µM
- MBC [7]: 1 µg/mL (≈ 0.813 µM)
- MIC [8]: 1 µg/mL
- MIC [9]: 0.25 µg/mL

Compound: CC(C)C[C@@H]1NC(=O)[C@@H](Cc2ccccc2)NC(=O)[C@H](CCN)NC(=O)[C@@H](NC(=O)[C@H](CN)NC(=O)[C@@H](NC(=O)[C@H](CCN)NC(=O)c2ccnc(-c3ccccc3)c2)[C@@H](C)O)CCNC(=O)[C@H]([C@@H](C)O)NC(=O)[C@H](CCN)NC(=O)[C@H](CCN)NC1=O ({Isonicotinoyl(2-Ph)}-[Dab]T[Dap][Dab][Dab][dF]L[Dab][Dab]T; lactam 4-C)
- MIC [1]: 0.25 µg/mL
- MIC [2]: 2 µg/mL
- MIC [3]: 0.25 µg/mL
- MIC [4]: 0.25 µg/mL
- MBC [5]: 4 µg/mL (≈ 3.25 µM)
- CC50 at 24 h [6]: 82 µM
- MBC [7]: 1 µg/mL (≈ 0.813 µM)
- MIC [8]: 1 µg/mL
- MIC [9]: 0.125 µg/mL

Compound: CC(C)C[C@@H]1NC(=O)[C@@H](Cc2ccccc2)NC(=O)[C@H](CCN)NC(=O)[C@@H](NC(=O)[C@H](CN)NC(=O)[C@@H](NC(=O)[C@H](CCN)NC(=O)Nc2cccc(-c3ccccc3)c2)[C@@H](C)O)CCNC(=O)[C@H]([C@@H](C)O)NC(=O)[C@H](CCN)NC(=O)[C@H](CCN)NC1=O ({X18-CO}-[Dab]T[Dap][Dab][Dab][dF]L[Dab][Dab]T; lactam 4-C)
- MIC [1]: 0.25 µg/mL
- MIC [2]: 1 µg/mL
- MIC [3]: 0.5 µg/mL
- MIC [4]: 0.25 µg/mL
- MBC [5]: 1 µg/mL (≈ 0.804 µM)
- CC50 at 24 h [6]: 15 µM
- MBC [7]: 4 µg/mL (≈ 3.21 µM)
- MIC [8]: 4 µg/mL
- MIC [9]: 0.25 µg/mL

Compound: CC(C)C[C@@H]1NC(=O)[C@@H](Cc2ccccc2)NC(=O)[C@H](CCN)NC(=O)[C@@H](NC(=O)[C@H](CCN)NC(=O)[C@@H](N)[C@@H](C)O)CCNC(=O)[C@H]([C@@H](C)O)NC(=O)[C@H](CCN)NC(=O)[C@H](CCN)NC1=O [POLYMYXIN B NONAPEPTIDE] (H-T[Dab][Dab][Dab][dF]L[Dab][Dab]T; lactam 3-C)
- MIC [1]: > 64 µg/mL
- MIC [2]: > 64 µg/mL
- MIC [3]: > 64 µg/mL
- MIC [4]: > 64 µg/mL
- MBC [5]: > 64 µg/mL
- CC50 at 24 h [6]: > 100 µM
- MBC [7]: > 64 µg/mL
- MIC [8]: > 64 µg/mL
- MIC [9]: > 64 µg/mL
